# In ChEMBL document CHEMBL2407068, “Tropolones as lead-like natural products: the development of potent and selective histone deacetylase inhibitors” (ACS Med Chem Lett, 2013):
# Legend:
# [1] = molecular target: T1, Protein deacetylase HDAC6 (Homo sapiens, UniProt Q9UBN7); experiment: Inhibition of human recombinant HDAC6 by Michaelis-Menten equation analysis
# T1 sequence (Q9UBN7 whole entry): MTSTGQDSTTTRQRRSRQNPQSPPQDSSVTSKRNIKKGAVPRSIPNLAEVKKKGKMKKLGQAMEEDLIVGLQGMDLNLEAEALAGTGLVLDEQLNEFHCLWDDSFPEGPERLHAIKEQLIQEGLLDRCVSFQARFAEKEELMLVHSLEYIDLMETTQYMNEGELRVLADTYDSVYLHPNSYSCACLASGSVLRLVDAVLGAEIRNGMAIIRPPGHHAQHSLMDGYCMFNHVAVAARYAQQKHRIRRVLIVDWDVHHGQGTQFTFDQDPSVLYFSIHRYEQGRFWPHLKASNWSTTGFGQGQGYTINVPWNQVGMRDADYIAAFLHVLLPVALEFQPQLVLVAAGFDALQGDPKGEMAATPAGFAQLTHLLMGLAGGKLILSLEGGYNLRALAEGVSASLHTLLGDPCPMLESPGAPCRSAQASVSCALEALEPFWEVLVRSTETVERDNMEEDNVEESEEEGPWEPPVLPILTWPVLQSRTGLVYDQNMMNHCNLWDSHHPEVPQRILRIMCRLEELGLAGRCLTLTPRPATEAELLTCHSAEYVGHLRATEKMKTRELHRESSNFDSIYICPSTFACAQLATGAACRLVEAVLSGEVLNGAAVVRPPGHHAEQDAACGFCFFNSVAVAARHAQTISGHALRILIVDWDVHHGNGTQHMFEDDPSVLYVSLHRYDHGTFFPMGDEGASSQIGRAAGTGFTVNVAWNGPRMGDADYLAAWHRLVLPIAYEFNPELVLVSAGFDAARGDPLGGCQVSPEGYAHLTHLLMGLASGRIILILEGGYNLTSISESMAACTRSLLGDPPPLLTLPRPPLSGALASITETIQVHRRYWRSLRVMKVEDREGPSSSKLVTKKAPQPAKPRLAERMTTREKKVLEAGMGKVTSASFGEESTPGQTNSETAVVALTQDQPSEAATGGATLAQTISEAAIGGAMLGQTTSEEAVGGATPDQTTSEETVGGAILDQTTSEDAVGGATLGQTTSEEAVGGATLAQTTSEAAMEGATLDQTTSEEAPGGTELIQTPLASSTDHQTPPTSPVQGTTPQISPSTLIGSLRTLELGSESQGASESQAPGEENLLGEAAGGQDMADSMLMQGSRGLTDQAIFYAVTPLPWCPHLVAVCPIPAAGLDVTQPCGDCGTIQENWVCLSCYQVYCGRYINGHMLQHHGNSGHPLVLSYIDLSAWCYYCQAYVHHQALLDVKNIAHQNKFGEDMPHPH
# [2] = species: Homo sapiens; experiment: Selectivity ratio of Ki for human recombinant HDAC8 to Ki for human recombinant HDAC2
# [3] = tested on: Jurkat; experiment: Cytotoxicity against human Jurkat cells after 72 hrs by MTS assay; assay type: functional
# [4] = molecular target: Histone deacetylase 4 (Homo sapiens, UniProt P56524); experiment: Inhibition of human recombinant HDAC4 by Michaelis-Menten equation analysis
# [5] = species: Homo sapiens; experiment: Selectivity ratio of Ki for human recombinant HDAC1 to Ki for human recombinant HDAC2
# [6] = molecular target: Histone deacetylase 2 (Homo sapiens, UniProt Q92769); experiment: Inhibition of human recombinant HDAC2 by Michaelis-Menten equation analysis
# [7] = species: Homo sapiens; experiment: Selectivity ratio of Ki for human recombinant HDAC5 to Ki for human recombinant HDAC2
# [8] = molecular target: Histone deacetylase 5 (Homo sapiens, UniProt Q9UQL6); experiment: Inhibition of human recombinant HDAC5 by Michaelis-Menten equation analysis
# [9] = species: Homo sapiens; experiment: Selectivity ratio of Ki for human recombinant HDAC4 to Ki for human recombinant HDAC2
# [10] = tested on: HuT78; experiment: Cytotoxicity against human HUT78 cells after 72 hrs by MTS assay; assay type: functional; details: HuT78, 72 h
# [11] = species: Homo sapiens; experiment: Selectivity ratio of Ki for human recombinant HDAC6 to Ki for human recombinant HDAC2
# [12] = molecular target: T2, Histone deacetylase 8 (Homo sapiens, UniProt Q9BY41); experiment: Inhibition of human recombinant HDAC8 by Michaelis-Menten equation analysis
# T2 sequence (Q9BY41 whole entry): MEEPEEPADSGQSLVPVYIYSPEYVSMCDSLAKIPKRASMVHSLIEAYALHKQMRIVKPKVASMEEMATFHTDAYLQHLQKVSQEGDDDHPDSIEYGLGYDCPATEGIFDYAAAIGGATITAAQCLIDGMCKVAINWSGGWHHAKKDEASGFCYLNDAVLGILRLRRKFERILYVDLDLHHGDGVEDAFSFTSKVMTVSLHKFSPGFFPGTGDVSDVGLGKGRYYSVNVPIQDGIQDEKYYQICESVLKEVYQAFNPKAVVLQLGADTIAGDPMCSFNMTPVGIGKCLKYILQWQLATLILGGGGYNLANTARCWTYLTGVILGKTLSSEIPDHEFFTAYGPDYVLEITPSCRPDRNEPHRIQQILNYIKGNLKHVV
# [13] = tested on: HCT-116; experiment: Cytotoxicity against human HCT116 cells after 72 hrs by MTS assay; assay type: functional; details: HCT-116, 72 h
# [14] = tested on: BXPC-3; experiment: Cytotoxicity against human BxPC3 cells after 72 hrs by MTS assay; assay type: functional; details: BXPC-3, 72 h
# [15] = tested on: Liver; experiment: Half life in mouse liver microsomes assessed as gluconoride formation at 0.4 ug/mL by HPLC-MS analysis in presence of UDPGA; assay type: ADME, Microsome
# In short: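 Mouse liver microsome incubation run for phase II conjugation, with UDPGA added. Half-life was determined, and the glucuronide conjugate was detected by mass spectrometry.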
# [16] = Cytotoxicity against HDF after 72 hrs by MTS assay; details: human, HDF cells
# [17] = molecular target: Histone deacetylase 1 (Homo sapiens, UniProt Q13547); experiment: Inhibition of human recombinant HDAC1 by Michaelis-Menten equation analysis
# [18] = Half life in mouse liver microsomes at 0.4 ug/mL by HPLC-MS analysis in presence of NADPH; assay type: ADME, Microsome
# [19] = molecular target: T2, Histone deacetylase 8; experiment: Competitive inhibition of human recombinant HDAC8 by Michaelis-Menten equation analysis
# Histone deacetylase 5, sequence (Q9UQL6 whole entry): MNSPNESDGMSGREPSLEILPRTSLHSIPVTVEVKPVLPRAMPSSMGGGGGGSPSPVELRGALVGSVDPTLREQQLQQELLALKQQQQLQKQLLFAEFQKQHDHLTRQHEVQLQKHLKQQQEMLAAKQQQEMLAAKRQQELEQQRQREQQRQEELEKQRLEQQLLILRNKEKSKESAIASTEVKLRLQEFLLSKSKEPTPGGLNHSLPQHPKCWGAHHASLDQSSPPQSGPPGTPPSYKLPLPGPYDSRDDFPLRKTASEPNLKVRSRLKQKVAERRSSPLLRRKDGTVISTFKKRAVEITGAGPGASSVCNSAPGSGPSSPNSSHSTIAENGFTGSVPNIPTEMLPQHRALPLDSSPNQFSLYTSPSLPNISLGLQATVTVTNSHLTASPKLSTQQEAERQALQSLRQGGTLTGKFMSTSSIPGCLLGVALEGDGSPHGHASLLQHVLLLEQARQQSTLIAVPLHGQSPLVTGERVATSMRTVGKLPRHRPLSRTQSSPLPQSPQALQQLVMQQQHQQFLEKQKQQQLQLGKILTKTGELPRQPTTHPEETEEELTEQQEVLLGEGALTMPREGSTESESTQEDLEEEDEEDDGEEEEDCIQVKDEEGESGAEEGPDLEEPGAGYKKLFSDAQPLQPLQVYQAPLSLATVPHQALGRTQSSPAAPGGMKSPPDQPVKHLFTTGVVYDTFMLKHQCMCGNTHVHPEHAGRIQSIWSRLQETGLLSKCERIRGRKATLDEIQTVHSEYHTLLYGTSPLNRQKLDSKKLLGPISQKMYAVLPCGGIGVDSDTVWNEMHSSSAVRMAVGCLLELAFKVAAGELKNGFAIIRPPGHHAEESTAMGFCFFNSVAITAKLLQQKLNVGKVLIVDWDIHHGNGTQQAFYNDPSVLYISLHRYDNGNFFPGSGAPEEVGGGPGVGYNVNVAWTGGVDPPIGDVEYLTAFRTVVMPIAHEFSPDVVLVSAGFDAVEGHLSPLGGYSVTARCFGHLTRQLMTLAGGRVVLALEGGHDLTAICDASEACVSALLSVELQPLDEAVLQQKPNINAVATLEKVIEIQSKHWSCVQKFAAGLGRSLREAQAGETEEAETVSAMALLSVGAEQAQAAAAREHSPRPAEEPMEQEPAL
# Histone deacetylase 1, sequence (Q13547 whole entry): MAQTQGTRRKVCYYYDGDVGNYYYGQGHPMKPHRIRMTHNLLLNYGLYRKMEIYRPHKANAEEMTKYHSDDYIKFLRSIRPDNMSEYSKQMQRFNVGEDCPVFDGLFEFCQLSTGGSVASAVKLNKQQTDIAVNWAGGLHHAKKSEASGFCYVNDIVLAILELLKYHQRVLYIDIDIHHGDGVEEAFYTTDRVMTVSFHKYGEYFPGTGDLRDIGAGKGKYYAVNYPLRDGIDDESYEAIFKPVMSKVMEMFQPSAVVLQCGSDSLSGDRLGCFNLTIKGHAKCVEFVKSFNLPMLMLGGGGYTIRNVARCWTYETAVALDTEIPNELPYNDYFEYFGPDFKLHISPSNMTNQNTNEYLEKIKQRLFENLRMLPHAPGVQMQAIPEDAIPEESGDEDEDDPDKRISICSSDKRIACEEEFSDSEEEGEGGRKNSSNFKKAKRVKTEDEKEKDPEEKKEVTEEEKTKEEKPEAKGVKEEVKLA
# Histone deacetylase 4, sequence (P56524 whole entry): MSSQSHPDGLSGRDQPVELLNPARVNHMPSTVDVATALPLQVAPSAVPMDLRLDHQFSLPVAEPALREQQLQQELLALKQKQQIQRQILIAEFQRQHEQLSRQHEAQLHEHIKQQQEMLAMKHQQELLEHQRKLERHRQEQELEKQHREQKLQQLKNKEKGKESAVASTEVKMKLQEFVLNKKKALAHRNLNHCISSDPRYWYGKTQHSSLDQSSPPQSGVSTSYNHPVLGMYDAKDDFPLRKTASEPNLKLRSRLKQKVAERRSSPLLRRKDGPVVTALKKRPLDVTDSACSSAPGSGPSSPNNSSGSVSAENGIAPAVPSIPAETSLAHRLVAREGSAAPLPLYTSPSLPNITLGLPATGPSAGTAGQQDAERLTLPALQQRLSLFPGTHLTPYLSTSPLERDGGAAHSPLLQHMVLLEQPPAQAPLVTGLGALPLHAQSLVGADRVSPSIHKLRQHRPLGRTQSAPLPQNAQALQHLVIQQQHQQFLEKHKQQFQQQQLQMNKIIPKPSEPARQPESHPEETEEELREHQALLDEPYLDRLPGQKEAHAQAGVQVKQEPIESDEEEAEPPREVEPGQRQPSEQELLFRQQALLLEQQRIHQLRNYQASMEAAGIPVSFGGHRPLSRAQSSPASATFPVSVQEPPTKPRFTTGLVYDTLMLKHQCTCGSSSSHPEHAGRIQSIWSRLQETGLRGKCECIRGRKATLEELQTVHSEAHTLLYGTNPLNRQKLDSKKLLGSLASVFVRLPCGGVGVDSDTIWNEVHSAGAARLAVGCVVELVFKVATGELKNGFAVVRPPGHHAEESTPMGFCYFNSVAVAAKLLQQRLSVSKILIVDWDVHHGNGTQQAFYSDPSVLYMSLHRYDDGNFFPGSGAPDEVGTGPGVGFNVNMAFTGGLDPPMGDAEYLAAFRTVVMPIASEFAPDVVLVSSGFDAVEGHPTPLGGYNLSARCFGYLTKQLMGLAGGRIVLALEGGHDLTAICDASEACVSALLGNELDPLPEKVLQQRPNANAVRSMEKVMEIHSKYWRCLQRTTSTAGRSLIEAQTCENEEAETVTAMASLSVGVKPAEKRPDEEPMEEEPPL
# Histone deacetylase 2, sequence (Q92769 whole entry): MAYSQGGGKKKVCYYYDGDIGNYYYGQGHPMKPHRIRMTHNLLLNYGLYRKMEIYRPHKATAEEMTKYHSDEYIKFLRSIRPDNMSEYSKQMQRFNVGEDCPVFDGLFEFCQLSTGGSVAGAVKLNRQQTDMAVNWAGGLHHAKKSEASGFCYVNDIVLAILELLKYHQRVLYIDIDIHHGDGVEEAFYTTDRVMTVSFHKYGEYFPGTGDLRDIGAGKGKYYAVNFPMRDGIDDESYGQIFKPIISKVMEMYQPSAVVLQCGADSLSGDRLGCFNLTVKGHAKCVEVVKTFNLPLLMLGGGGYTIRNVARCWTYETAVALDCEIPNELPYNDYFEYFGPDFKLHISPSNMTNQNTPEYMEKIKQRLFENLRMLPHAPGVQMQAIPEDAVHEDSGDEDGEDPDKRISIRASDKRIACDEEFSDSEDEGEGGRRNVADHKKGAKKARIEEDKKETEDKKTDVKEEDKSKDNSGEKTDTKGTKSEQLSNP
SMILES,Ki [1],Ratio Ki [2],GI50 [3],Ki [4],Ratio Ki [5],Ki [6],Ratio Ki [7],Ki [8],Ratio Ki [9],GI50 [10],Ratio Ki [11],Ki [12],GI50 [13],GI50 [14],t1/2 [15],GI50 at 72 h [16],Ki [17],half-life at 0.4 ug/mL [18],Ki [19]
CC(C)(C)c1cccc(O)c(=O)c1,> 2500 nM,> 100,4450 nM,806 nM,> 100,0.13 nM,> 100,> 2500 nM,> 100,13100 nM,> 100,12.8 nM,62600 nM,43000 nM,> 1 h,> 100000 nM,> 2500 nM,,
COc1ccc(OC)c(-c2ccccc(O)c2=O)c1,> 2500 nM,> 100,760 nM,> 20000 nM,> 100,0.42 nM,> 100,> 2500 nM,> 100,3050 nM,> 100,811 nM,46600 nM,14100 nM,> 1 h,> 100000 nM,> 2500 nM,,
COc1ccc(-c2ccccc(O)c2=O)c(OC)c1OC,> 2500 nM,> 100,1860 nM,> 20000 nM,> 100,0.23 nM,> 100,> 2500 nM,> 100,4740 nM,> 100,124 nM,35000 nM,21000 nM,> 1 h,> 100000 nM,> 2500 nM,,
O=C(CCCCCCC(=O)Nc1ccccc1)NO [VORINOSTAT],,,900 nM,,,,,,,2100 nM,,,2500 nM,5560 nM,,19000 nM,,0.467 h,
COc1ccc(OC)c(-c2cccc(O)c(=O)c2)c1,> 2500 nM,> 100,5890 nM,11200 nM,> 100,0.51 nM,> 100,> 2500 nM,> 100,17100 nM,> 100,266 nM,> 100000 nM,34800 nM,> 1 h,> 100000 nM,> 2500 nM,,
O=c1c(O)ccccc1-c1ccccc1,527 nM,,3330 nM,> 20000 nM,,0.26 nM,,> 2500 nM,,7830 nM,,1.09 nM,15200 nM,29400 nM,> 1 h,96500 nM,> 2500 nM,1.55 h,0.53 nM
COc1cccc(C(C)C)cc1=O,> 2500 nM,,> 100000 nM,11600 nM,,> 2500 nM,,> 2500 nM,,> 100000 nM,,7.87 nM,> 100000 nM,> 100000 nM,> 1 h,> 100000 nM,> 2500 nM,,
O=c1c(O)ccccc1-c1ccc2ccccc2c1,> 2500 nM,> 100,1150 nM,> 20000 nM,> 100,0.25 nM,> 100,> 2500 nM,> 100,4110 nM,> 100,186 nM,32100 nM,17100 nM,> 1 h,93100 nM,> 2500 nM,,
CC(C)c1cccc(=O)c(O)c1 [HINOKITIOL],> 2500 nM,,1100 nM,> 20000 nM,,15.4 nM,,> 2500 nM,,4990 nM,,178 nM,6920 nM,19000 nM,> 1 h,> 100000 nM,> 2500 nM,,
O=c1cc(-c2ccccc2)cccc1O,> 2500 nM,,670 nM,10900 nM,,0.06 nM,,> 2500 nM,,4140 nM,,1.47 nM,53400 nM,18500 nM,> 1 h,> 100000 nM,> 2500 nM,,
CCC(C)c1cccc(O)c(=O)c1 (centres undefined),> 2500 nM,,590 nM,6110 nM,,0.22 nM,,> 2500 nM,,3250 nM,,2.27 nM,26900 nM,104000 nM,> 1 h,> 100000 nM,> 2500 nM,,
O=c1cc(C2CCCC2)cccc1O,> 2500 nM,> 100,6300 nM,990 nM,> 100,0.04 nM,> 100,> 2500 nM,> 100,11400 nM,> 100,123 nM,> 100000 nM,180000 nM,> 1 h,> 100000 nM,> 2500 nM,,
COc1ccc(-c2ccccc(O)c2=O)cc1,> 2500 nM,> 100,620 nM,> 20000 nM,> 100,0.81 nM,> 100,> 2500 nM,> 100,2870 nM,> 100,83.8 nM,57000 nM,35900 nM,> 1 h,> 100000 nM,> 2500 nM,,
COc1ccc(-c2cccc(O)c(=O)c2)cc1,> 2500 nM,,4620 nM,8360 nM,,0.12 nM,,> 2500 nM,,8950 nM,,2.38 nM,43700 nM,91600 nM,> 1 h,> 100000 nM,> 2500 nM,,
